Screening results from PubChem.
PAFAH2 FP inh: inhibitors of human PAFAH2. recombinant PAFAH2, FP-rhodamine activity probe, fluorescence polarization. AID 492956. Q99487. 340,000 tested, 0.99% active. inhibition, % at 3.39 µM;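 active = inhibition above the mean over all tested compounds plus 3 SD, cut at about 30% in these data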;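 also: inhibitors block probe labeling of enzyme so polarization drops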
PAFAH1B2 FP inh: blocks human PAF acetylhydrolase 1b catalytic subunit 2 | AID 492953 | 340,000 tested, 1.2% active | P68402 | recombinant PAFAH1B2, FP-rhodamine activity probe, fluorescence polarization | inhibition, % at 3.39 µM;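 active = inhibition above the mean of all tested compounds plus 3 SD, cut at about 24% in these data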
ARFGAP1 inh: inhibitors of rat ARFGAP1 | 360,000 tested, 0.26% active | Arfgap1-stimulated ARF1 GTP hydrolysis, GDP FP detection | AID 651572 | Q62848 | inhibition, % at 16.5 µM;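 active = inhibition above a per-plate limit, mean inhibition of low control wells plus 3 SD, cut at about 25% in these data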
Target sequence (Q62848 1-136 limits assumed): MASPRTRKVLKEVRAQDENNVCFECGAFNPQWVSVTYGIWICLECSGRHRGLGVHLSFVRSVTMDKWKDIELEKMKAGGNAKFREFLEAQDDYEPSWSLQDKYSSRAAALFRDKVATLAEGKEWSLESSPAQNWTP
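Material: truncated rat Arfgap1 GAP domain; Incubation: compound-enzyme preincubation 20 min, reaction 120 min, detection 60 min, 25 °C; Read-out: percent inhibition of Arfgap1-stimulated GTP hydrolysis; Technique: FP, GDP Alexa 633 tracer displaced from anti-GDP antibody, 620/688 nm; Controls: No-Arfgap1 wells (100%) versus DMSO full-reaction wells (0%); Replication: single well per compound.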
ASAP1 inh: inhibitors of human ASAP1 ArfGAP activity. Q9ULH1. ASAP1-stimulated ARF1 GTP hydrolysis, GDP FP detection. inhibition, % at 16.5 µM. 360,000 tested, 0.19% active; in the data active = inhibition above about 25%
Target sequence (Q9ULH1 325-724 limits assumed): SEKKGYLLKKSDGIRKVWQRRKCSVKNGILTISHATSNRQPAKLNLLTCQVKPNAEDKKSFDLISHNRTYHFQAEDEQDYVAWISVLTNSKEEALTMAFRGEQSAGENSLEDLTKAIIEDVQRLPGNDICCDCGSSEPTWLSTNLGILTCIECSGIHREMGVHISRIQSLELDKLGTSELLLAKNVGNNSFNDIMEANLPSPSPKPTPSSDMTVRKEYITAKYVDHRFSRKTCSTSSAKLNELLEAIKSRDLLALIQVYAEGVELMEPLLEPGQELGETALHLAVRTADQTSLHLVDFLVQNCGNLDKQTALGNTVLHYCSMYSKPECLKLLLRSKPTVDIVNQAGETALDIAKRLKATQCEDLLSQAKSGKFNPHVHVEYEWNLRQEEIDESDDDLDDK
pPAFAH FP inh: inhibitors of human plasma PAF acetylhydrolase (pPAFAH) | Q13093 | recombinant pPAFAH, FP-rhodamine probe fluorescence polarization | inhibition, % at 3.39 µM | 330,000 tested, 1.5% active | AID 463082;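 active = inhibition above the mean inhibition across the screen plus 3 SD, cut at about 25% in these data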;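 also: inhibitors block binding of the rhodamine activity-based probe so polarization drops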
PAFAH1B3 inh: blocks human PAF acetylhydrolase 1B catalytic subunit 3; Q15102; recombinant PAFAH1B3, FP-rhodamine probe, fluorescence polarization; inhibition, % at 3.39 µM; 340,000 tested, 0.28% active; AID 492972;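 active = inhibition above the screen-wide average of all tested compounds plus 3 SD, cut at about 25% in these data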
pPAFAH FP conf: pPAFAH (human) inhibition, confirmed; shares compounds with pPAFAH FP inh; recombinant pPAFAH, FP-Rh probe fluorescence polarization; inhibition, % at 3.39 µM; 2,300 tested, 72% active; AID 463230;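 active = mean inhibition of the triplicate above the hit cutoff set for the earlier primary screen, cut at about 25% in these data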
PAFAH2 confirm: confirmation of human PAFAH2 inhibitors; shares compounds with PAFAH2 FP inh; 2,300 tested, 65% active; inhibition, % at 3.39 µM; recombinant PAFAH2, FP-rhodamine activity probe, fluorescence polarization; AID 493030;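 active = mean inhibition over three repeats above a set limit taken from the earlier primary screen, cut at about 30% in these data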;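 also: inhibitor blocks binding of rhodamine activity probe so polarization falls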
PAFAH1B3 confirm: PAFAH1B3 (human) inhibition, confirmed; shares compounds with PAFAH1B3 inh; recombinant PAFAH1B3, FP-Rh activity-based probe, fluorescence polarization; inhibition, % at 3.39 µM; 390 tested, 30% active; AID 493032;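 active = average inhibition over triplicate runs above the hit cutoff set in the earlier primary screen, cut at about 25% in these data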
ASAP1 inh confirm: confirmation of human ASAP1 inhibitors; shares compounds with ASAP1 inh; ASAP1-stimulated Arf1 GTPase, GDP fluorescence polarization; inhibition, % at 16.5 µM; 620 tested, 37% active; AID 624431;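 active = mean inhibition over triplicates exceeds the hit threshold derived for the earlier primary screening run, cut at about 25% in these data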
Hits are given with their value; i = inactive; nt = no result given. Sampled rows, rich in hits. Any-hit rate of the full collection: about 2.7%.

SMILES | PAFAH2 FP inh | PAFAH1B2 FP inh | ARFGAP1 inh | ASAP1 inh | pPAFAH FP inh | PAFAH1B3 inh | PAFAH2 confirm | others
O=C(COC(=O)C1CC1)Nc1ccc(OC(F)F)cc1 | 55 | i | i | i | i | i | 46
Cc1cc(NC(=O)COC(=O)c2ccc(C)c(C)c2)no1 | 52 | i | i | i | i | i | 34
CCCOc1ccccc1/C=C(\C#N)C(=O)Nc1cccnc1 | 40 | i | i | i | i | i | i
O=C(COC(=O)Cn1cc(C(F)(F)F)ccc1=O)Nc1ccccc1 | 68 | i | i | i | i | i | 60
Cc1nnc(SCC2=C(C(=O)O)N3C(=O)C(NC(=O)Cc4ccccc4)C3SC2)s1 (stereo not drawn) | 79.4 | i | i | i | i | i | 65.4
CO[C@@H]1CN(C)C(=O)c2ccc(NS(=O)(=O)c3c(C)noc3C)cc2OC[C@@H](C)NC[C@@H]1C | nt | nt | i | i | nt | nt | nt
Cc1ccsc1C(=O)OCC(=O)c1ccc(OC(F)F)cc1 | i | i | i | i | i | i | nt
COc1ccc(NC(=O)c2cc3c(-c4ccc(OC)c(OC)c4)nn(C)c3s2)cc1OC | i | i | i | 32 | 46 | i | nt | pPAFAH FP conf=43;ASAP1 inh confirm=58
O=C(COC(=O)C1CC1)Nc1ncc(Cl)cc1Cl | 30.1 | i | i | i | i | i | i
CCS(=O)(=O)N1Cc2ccccc2CC1C(=O)Nc1nnc(SCc2c(Cl)cccc2Cl)s1 (stereo not drawn) | 52 | i | i | i | i | i | 35
N#C/C(=C\c1ccc(OCc2cccc(C(=O)O)c2)cc1)C(=O)NCc1ccco1 | 37 | i | i | i | i | i | i
OCCOCCN1CCN(C2=Nc3ccccc3Sc3ccccc32)CC1 | i | i | i | i | i | i | nt
N#CC1=C(N)Oc2cc(O)c(C=Nc3ccccc3)cc2C1c1ccccc1 (stereo not drawn) | i | i | i | i | i | i | nt
CCOc1ccccc1N(CC(=O)Nc1ccc(S(=O)(=O)N2CCOCC2)cc1)S(=O)(=O)c1ccc(Cl)cc1 | i | i | i | i | i | i | nt
CC(C)(C)c1ccc(-c2cc(NC(=O)Cc3c[nH]c4ccccc34)ccc2Nc2cccnc2)cc1 | nt | nt | i | i | nt | nt | nt
O=S(=O)(c1cccs1)N1CCC2(CC1)OCCN2S(=O)(=O)c1ccccc1 | i | i | i | i | i | i | nt
Cc1nc2cc(N3CCN(C)CC3)c(NC(=O)Cc3ccccc3)cc2c(=O)n1Cc1ccccc1 | 42 | i | i | i | i | i | i
Cc1ccc(C(=O)N/C(=C/c2ccc(-c3cc(C(F)(F)F)ccc3Cl)o2)C(=O)NCc2cccnc2)cc1 | i | i | i | i | i | i | nt
O=C(OCc1ccccc1)c1ccc(NCc2cc(O)ccc2O)cc1 | 72 | i | i | i | nt | i | 57
CCOc1ccc(C(=O)OCC(=O)NC2CCCCCCC2)cc1 | 93.0 | i | i | i | i | i | 85.7
O=C(COC(=O)/C=C/c1ccc(F)cc1)NC1CC1 | 49 | i | i | i | i | i | 37
Cc1ccc(C(C)C)c(OCc2ccc(C(=O)N/N=C/c3cccc(O)c3O)cc2)c1 | i | i | i | i | 54 | 33 | nt | pPAFAH FP conf=52;PAFAH1B3 confirm=i
COc1cccc(CNC(=O)[C@H]2CCCN2C(=O)[C@H]2CCCN2C(=O)c2cccc(Cl)c2)c1 | nt | nt | i | i | nt | nt | nt
COc1cccc(/C=C/C(=O)OCC(=O)NC2CC2)c1 | 41 | i | i | i | i | i | 38
COc1ccc(C(=O)O/N=C(\N)c2ccccc2Cl)cc1OC | i | i | i | i | i | i | nt
SMILES | PAFAH2 FP inh | PAFAH1B2 FP inh | ARFGAP1 inh | ASAP1 inh | pPAFAH FP inh | PAFAH1B3 inh | PAFAH2 confirm | others
CCN(CC)S(=O)(=O)c1ccc2c(c1)nc(CCC(=O)OCC(=O)N1CCc3ccccc31)n2C | 71 | i | i | i | i | i | 82
Cc1ccc(C(=O)OCc2nnc(-c3ccccc3)o2)s1 | 81 | i | i | i | i | i | 73
CC(C)NC(=O)Nc1ccc2c(c1)C(=O)N([C@@H](C)CO)C[C@H](C)[C@H](CN(C)S(=O)(=O)c1ccccc1)OCCCC[C@H](C)O2 | nt | nt | i | i | nt | nt | nt
CN1C(=O)C(=C2CCCCCC2)SC1=S | i | i | i | i | i | i | nt
CCN(CC)S(=O)(=O)c1ccc(Cl)c(NC(=O)COC(=O)c2cccn2C)c1 | 30.6 | i | i | i | i | i | i
COc1ccc(NC(=O)NNC(=O)c2cc3ccccc3cc2O)cc1 | i | i | i | i | i | i | nt
COc1ccc(C(=O)N/N=C/c2cc3ccccc3[nH]c2=S)cc1 | 43 | i | i | i | i | i | i
Cn1cc(C(=O)c2cccc(Cl)c2Cl)cc1C(=O)O | i | i | i | i | i | i | nt
O=C(NN1CCOCC1)c1ccccc1NS(=O)(=O)c1ccc(F)cc1F | 70 | i | i | i | i | i | 78
Cc1ccc(C)c(NC(=O)CN2C(=O)C3CC=CCC3C2=O)c1 (stereo not drawn) | nt | nt | i | i | nt | nt | nt
COc1ccccc1CC(=O)NC12CC3CC(CC(C3)C1)C2 | i | i | i | i | i | i | nt
Cc1cc(C)c2c(=O)[nH][nH]c2n1 | i | i | i | i | nt | i | nt
CN(CC(=O)Nc1cccc(F)c1)C(=O)c1ccc(S(=O)(=O)N2CCCC2)cc1 | i | i | i | i | i | i | nt
Cc1ccnn1-c1ccc(C(=O)OCC(=O)Nc2ccc(F)cc2)cc1 | 55 | i | i | i | nt | i | 60
CC(=O)Nc1ccc(NC(=O)CN(c2ccc(F)cc2)S(=O)(=O)c2ccc3c(c2)OCCO3)cc1 | i | i | i | i | i | i | nt
CCOc1ccccc1/C=N/NC(=O)C[n+]1ccccc1 | i | i | i | i | i | i | nt
CNc1ccc(/C=C(\CCC(=O)O)c2nc3ccccc3s2)cc1[N+](=O)[O-] | i | 96 | i | 30 | 49 | i | nt | pPAFAH FP conf=38;ASAP1 inh confirm=52
